Measured values of several laboratories.
Each line is one published result; the experiments were not run side by side.
Cell line: HepG2
Read-out: cell growth or viability

Compound	technique	time	CC50 [µM]
N=C(N)NCc1ccc(NC(=O)c2ccc(C(=O)Nc3ccc(C4=CCN(C(=N)N)CC4)cn3)cc2)cc1	MTS	24 h	353
COc1ccc(NC(=O)N2CCCCN3C[C@H](c4ccc(C#Cc5ccccc5)cc4)[C@@H]3C2)cc1	–	–	10
COC(=O)c1c(C)ncn1CC(c1cn(C)c2ccccc12)c1cn(C)c2ccccc12	MTS	24 h	> 20
CCCCCCCCCCCC(=O)Nc1nc(N)nc2c1ncn2[C@H]1CO[C@@H](CO)O1	–	–	> 100
COC(=O)c1c(C)ncn1CC(c1c[nH]c2cc(Br)ccc12)c1c[nH]c2cc(Br)ccc12	MTS	24 h	> 20
N=C(N)NCc1ccc(NC(=O)c2ccc(C(=O)Nc3cnc(C4=CCN(C(=N)N)CC4)cn3)cc2)cc1	MTS	24 h	585
NCC(=O)CCC(=O)O	ATP luminescence	–	> 1000
Cc1cn(CC(c2cn(C)c3ccccc23)c2cn(C)c3ccccc23)nn1	MTS	24 h	> 20
COc1cc(/C=C/C(=O)CC(=O)/C=C/c2ccc(O)c(OC)c2)ccc1O	MTT	24 h	~42
Cc1cc(Nc2ccc(S(F)(F)(F)(F)F)cc2)n2ccnc2n1	–	–	> 50
O=C(NCCCN1CCOCC1)c1ccc(Nc2ncc(Cl)c(-c3ccc(Cl)s3)n2)cc1	–	44 h	4.9
N=C(N)NCc1ccc(NC(=O)c2ccc(C(=O)Nc3ccc(C4=CCN(C(=N)N)CC4)cc3)nc2)cc1	MTS	24 h	> 117
CC(=O)Oc1ccccc1C(=O)O	ATP luminescence	–	> 1000
Cc1cnc(Nc2ccc(C(=O)N3CCC(N4CCCC4)CC3)cc2)nc1-c1ccc(Cl)s1	–	44 h	10.5
COC(=O)c1c(C)ncn1CC(c1c[nH]c2ccccc12)c1c[nH]c2ccccc12	MTS	24 h	> 20
COc1ccc(NC(=O)N2CCCCN3[C@H](CN(C)S(C)(=O)=O)[C@H](c4ccc(C#Cc5ccccc5)cc4)[C@@H]3C2)cc1	–	–	> 40
